The target in data set [1] is T1, Corticotropin-releasing factor receptor 1 (Homo sapiens, UniProt P34998).
T1 sequence (P34998 whole entry): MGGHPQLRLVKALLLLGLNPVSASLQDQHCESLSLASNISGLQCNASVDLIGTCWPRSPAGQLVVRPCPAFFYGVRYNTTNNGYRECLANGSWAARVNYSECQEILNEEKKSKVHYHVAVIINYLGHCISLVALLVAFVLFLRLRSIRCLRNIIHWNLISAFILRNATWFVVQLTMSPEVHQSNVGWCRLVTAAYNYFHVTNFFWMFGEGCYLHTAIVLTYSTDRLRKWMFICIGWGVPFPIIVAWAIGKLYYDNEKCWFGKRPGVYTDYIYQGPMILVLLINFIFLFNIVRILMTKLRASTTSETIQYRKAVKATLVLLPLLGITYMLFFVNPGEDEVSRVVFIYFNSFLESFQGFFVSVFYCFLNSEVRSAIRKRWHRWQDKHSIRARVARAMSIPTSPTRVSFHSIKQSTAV
Put plainly: Antagonist activity at human recombinant CRF1 receptor expressed in CHO cells assessed as inhibition of CRF-induced cAMP production. The data set is classed as functional, cell-based. In a few lines:
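CHO cells stably expressing recombinant human CRF-1, grown in DMEM:F12 with 10% FBS, 1% Glutamax and Geneticin at 37 °C, 5% CO2 to 70% confluence. hCRF (10 nM final) added with compound to 10,000 cells/well in PBS with IBMX. cAMP read by enzyme-fragment complementation kit. 0.5-log serial dilutions, repeated tests, 4-parameter logistic IC50. Ki by Cheng–Prusoff from agonist EC50 measured the same day.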

For data set [2], the system named is Liver microsomes. The experiment in a line: Intrinsic clearance in rat liver microsomes assessed per mg of protein. The data set is classed as ADME, Microsome. For orientation: Liver microsomes are a subcellular fraction often used to study metabolism.
Data set [3] deals with Liver microsomes. The experiment in a line: Intrinsic clearance in human liver microsomes assessed per mg of protein. The data set is classed as ADME, Microsome.
Data set [4] in a line: Half life in rat at 0.1 mg/kg, iv and 5 mg/kg, po. It counts as ADME, organism-based. As to conditions: in vivo.
A short description of data set [5]: Chemical stability at pH 1.2 assessed as compound remaining at 50 degC after 14 days. The data set is classed as physicochemical. To be noted: buffer, read-out: Stability.
Data set [6] in a line: Chemical stability of the compound. It counts as physicochemical.
A short description of data set [7]: Clearance in rat at 0.1 mg/kg, iv and 5 mg/kg, po. The data set is classed as ADME, organism-based. As to conditions: in vivo.
Data set [8] is described as follows: Bioavailability in rat at 0.1 mg/kg, iv and 5 mg/kg, po. The data set is classed as ADME, organism-based. As to conditions: in vivo.
Data set [9] can be described thus: Volume of distribution in rat at 0.1 mg/kg, iv and 5 mg/kg, po. The data set is classed as ADME, organism-based. To be noted: in vivo.

What is called Ki is a dissociation constant, usually derived from enzyme kinetics or from competition with a known ligand. Turning to `CCC(CC)Nc1nc(C)nc2c1c(C)nn2-c1ccc(OC)cc1C`, the Ki in [1] was found to be 42 nM. In addition, the clearance in data set [2] was found to be 72 µL/min/mg; in data set [3], 64 µL/min/mg.
In the case of `CCC[C@H](CO)Nc1nc(C)nc2c1c(C)nn2-c1ccc(OC)cc1C`, the Ki in data set [1] amounted to 76 nM. Further, the clearance in [2] is 41 µL/min/mg; in [3] it was 23 µL/min/mg.
In the same order, the values of `COc1ccc(-n2nc(C)c3c(NC(C4CC4)C4CC4)nc(C)nc32)c(C)c1` are 35 nM, 24 µL/min/mg and below 12 µL/min/mg.
In the same order, the values of `CCCN(CCO)c1nc(C)nc2c1c(C)nn2-c1ccc(OC)cc1C` are 129 nM, 117 µL/min/mg and 80 µL/min/mg.
As to `CCCN(CC(=O)N(C)C)c1nc(C)nc2c1c(C)nn2-c1ccc(OC)cc1C`, the Ki in [1] is 1410 nM. Also, the clearance came to 22 µL/min/mg in data set [2] and 18 µL/min/mg in [3].
Consider `CC[C@H](COC)Nc1nc(C)nc2c1c(C)nn2-c1ccc(OC)cc1C`, for which, in data set [1], the Ki stood at 210 nM. Moreover, the results for the clearance in data set [2] and in [3] were 53 µL/min/mg and 37 µL/min/mg, respectively.
In the same order, the values of `CCCNCc1nc(Nc2nc(C)nc3c2c(C)nn3-c2ccc(OC)cc2C)no1` are 124 nM, 58 µL/min/mg and 29 µL/min/mg.
`CC[C@H](CO)Nc1nc(C)nc2c1c(C)nn2-c1ccc(OC)cc1C`: the Ki in [1] was determined as 1130 nM. In addition, the clearance in [2] is 23 µL/min/mg; in data set [3] it was below 7 µL/min/mg.
In the same order, the values of `CCCN(CCOC)c1nc(C)nc2c1c(C)nn2-c1ccc(C#N)cc1C` are 101 nM, below 11 µL/min/mg and 147 µL/min/mg.
In the same order, the values of `CCCNCc1cncn1Nc1nc(C)nc2c1c(C)nn2-c1ccc(OC)cc1C` are 2500 nM, 85 µL/min/mg and 196 µL/min/mg.
In the same order, the values of `CCN(CCOC)c1nc(C)nc2c1c(C)nn2-c1ccc(OC)cc1C` are 117 nM, 104 µL/min/mg and 117 µL/min/mg.
Regarding `CCCN(CCOC)c1nc(C)nc2c1c(C)nn2-c1ccc(C(N)=O)cc1C`, the Ki in data set [1] turned out to be 275 nM. The clearance in [2] is 22 µL/min/mg; in data set [3], 17 µL/min/mg.
Turning to `CCCNCc1nccn1Nc1nc(C)nc2c1c(C)nn2-c1ccc(OC)cc1C`, the Ki in data set [1] is 400 nM. For the same compound, the clearance in data set [2] is 67 µL/min/mg; in data set [3] it was 96 µL/min/mg.
In the same order, the values of `CCCNCc1noc(Nc2nc(C)nc3c2c(C)nn3-c2ccc(OC)cc2C)n1` are 84 nM, 66 µL/min/mg and 51 µL/min/mg.
In the same order, the values of `CC[C@@H](CO)Nc1nc(C)nc2c1c(C)nn2-c1ccc(OC)cc1C` are 620 nM, 27 µL/min/mg and below 7 µL/min/mg.
In the same order, the values of `CCCN(CCOC)c1nc(C)nc2c1c(C)nn2-c1ccc(OC)cc1C` are 13 nM, 23 µL/min/mg and 172 µL/min/mg.
Consider `CCCNCc1nnc(Nc2nc(C)nc3c2c(C)nn3-c2ccc(OC)cc2C)o1`, for which the inhibition constant (Ki) in [1] worked out at 996 nM. Further, the clearance in data set [2] was determined as 40 µL/min/mg; in data set [3], 34 µL/min/mg.
In the same order, the values of `CCCN(CCOC)c1nc(C)nc2c1cnn2-c1ccc(OC)cc1C` are 132 nM, 387 µL/min/mg and 16 µL/min/mg.
In the same order, the values of `CCCN(CCOC)c1nc(C)nc2c1c(C)nn2-c1ccc(OC)nc1C` are 43 nM, 163 µL/min/mg and 117 µL/min/mg.
In the same order, the values of `CCCN(CCOC)c1nc(C)nc2c1c(C)nn2-c1ccc(OC)nc1OC` are 17 nM, 159 µL/min/mg and 218 µL/min/mg.
In the case of `CCC[C@@H](CO)Nc1nc(C)nc2c1c(C)nn2-c1ccc(OC)cc1C`, in data set [1], the Ki came out at 574 nM. Also, the clearance in [2] stood at 36 µL/min/mg; in [3], 10 µL/min/mg.
Usually half-life stands for the time in which the quantity being followed falls by half. A lower half-life goes with fast loss. What is called bioavailability is the share of a dose that reaches the circulation, judged against a reference dose that is usually intravenous. A lower bioavailability goes with poor availability. With `COc1ccc(-n2ncc3c(NC(C4CC4)C4CC4)nc(C)nc32)c(C)c1`, in data set [4], the half-life is 114 min. Besides, the remaining at 336 h in data set [5] was determined as 51%. Besides, in data set [6], the Stability result was “Stable”. For the same compound, in data set [1], the Ki is 32 nM. Also, the results for the clearance in data set [2], in data set [7] and in data set [3] were 25 µL/min/mg, 27 mL/min/kg and below 11 µL/min/mg, respectively. This compound returned a bioavailability in data set [8] of 43%. Moreover, the Vd in data set [9] worked out at 7 L/kg.
As for `CCCCN(CC)c1nc(C)nc2c1c(C)nn2-c1c(C)cc(C)cc1C`, the Ki in data set [1] was determined as 9 nM. Further, the clearance in data set [3] is above 320 µL/min/mg.
Take `CCCN(CCOC)c1nc(C)nc2c1c(C)nn2-c1ccc(C(N)=O)nc1C`: the Ki in data set [1] was found to be 577 nM. In addition, the clearance in data set [2] stood at 13 µL/min/mg; in data set [3], 38 µL/min/mg.
As to `CCC(CC)Nc1nc(C)nc2c1cnn2-c1ccc(OC)cc1C`, in [1], the Ki is 85 nM. Also, the clearance in [2] came out at 246 µL/min/mg; in data set [3], 15 µL/min/mg.
In the same order, the values of `CC[C@@H](COC)Nc1nc(C)nc2c1c(C)nn2-c1ccc(OC)cc1C` are 135 nM, 105 µL/min/mg and 52 µL/min/mg.
In the same order, the values of `COCCN(CCOC)c1nc(C)nc2c1c(C)nn2-c1ccc(OC)cc1C` are 193 nM, 47 µL/min/mg and 66 µL/min/mg.
In the same order, the values of `CCCN(CCOC)c1nc(C)nc2c1c(C)nn2-c1ccc(C#N)cc1C#N` are 632 nM, 166 µL/min/mg and 151 µL/min/mg.
Consider `CCCN(CCOC)c1nc(C)nc2c1c(C)nn2-c1ccc(OC)cc1OC`, for which the Ki in data set [1] stood at 74 nM. Further, the clearance was 90 µL/min/mg in data set [2] and 86 µL/min/mg in data set [3].
In the same order, the values of `CCCN(CCOC)c1nc(C)nc2c1c(C)nn2-c1cnc(N(C)C)cc1C` are 183 nM, 206 µL/min/mg and 160 µL/min/mg.

Values taken from ChEMBL document CHEMBL1156069, “Optimising metabolic stability in lipophilic chemical space: the identification of a metabolically stable pyrazolopyrimidine CRF-1 receptor antagonist” (Bioorg Med Chem Lett, 2009).
